Laboratory results published in ChEMBL document CHEMBL3271978, “Synthesis and some pharmacological properties of [4-homoserine]oxytocin” (J Med Chem, 1977).
Positions of bridges follow the written chain, without caps; N, C: chain ends. Non-standard residues stand in square brackets, D forms with d. Residues, ends and D or L forms follow the SMILES beside them. hSer = N[C@@H](CCO)C(=O)O

Experiments:
[1] = Oxytocic potency in rat uterus; type: functional
Summary of the method: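 Isolated rat uterus suspended in bath solution without Mg2+; oxytocic activity assayed against USP posterior pituitary reference standard.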

[2] = Oxytocic potency in rat uterus in presence of 0.5 mM Mg2+; type: functional
Summary of the method: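 Isolated rat uterus suspended in solution containing 0.5 mM Mg2+; oxytocic activity assayed against USP posterior pituitary reference standard.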

Rattus norvegicus [3] = assay: Oxytocic activity in iv dosed lactating rat anesthetized with pentobarbital assessed as milk ejection; type: functional
Summary of the method: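 Lactating rats anesthetized with pentobarbital received peptide by intravenous injection; milk-ejection response measured relative to USP posterior pituitary reference standard.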

Rattus norvegicus [4] = assay: Antidiuretic activity in iv dosed hydrated rat anesthetized with ethanol; type: ADME, organism-based, Urine; settings: in vivo
Rattus norvegicus [5] = species on record: Rattus norvegicus; assay: Vasopressor activity in phenoxybenzamine-treated rat under urethane anesthesia; type: ADME, organism-based; settings: in vivo
Summary of the method: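 Rats pretreated with phenoxybenzamine, under urethane anesthesia; pressor response assayed against USP posterior pituitary reference standard.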

[6] = Ratio of oxytocic potency in rat uterus to antidiuretic activity in iv dosed hydrated rat anesthetized with ethanol
[7] = Ratio of oxytocic potency in rat uterus to vasopressor activity in phenoxybenzamine-treated rat under urethane anesthesia

## CC[C@H](C)[C@@H]1NC(=O)[C@H](Cc2ccc(O)cc2)NC(=O)[C@@H](N)CSSC[C@@H](C(=O)N2CCC[C@H]2C(=O)N[C@@H](CC(C)C)C(=O)NCC(N)=O)NC(=O)[C@H](CC(N)=O)NC(=O)[C@H](CC(N)=O)NC1=O (H-CYINNCPLG-NH2; disulfide 1-6)
[1]
  Activity: 108 U/mg
[2]
  Activity: 490 U/mg
Rattus norvegicus [3]
  Activity: 300 U/mg
Rattus norvegicus [4]
  Activity: 0.044 U/mg
Rattus norvegicus [5]
  Activity: 0.12 U/mg
[6]
  Ratio: 929
[7]
  Ratio: 823

## CC[C@H](C)[C@@H]1NC(=O)[C@H](Cc2ccc(O)cc2)NC(=O)[C@@H](N)CSSC[C@@H](C(=O)N2CCC[C@H]2C(=O)N[C@@H](CC(C)C)C(=O)NCC(N)=O)NC(=O)[C@H](CC(N)=O)NC(=O)[C@H]([C@@H](C)O)NC1=O (H-CYITNCPLG-NH2; disulfide 1-6)
[1]
  Activity: 923 U/mg
[2]
  Activity: 719 U/mg
Rattus norvegicus [3]
  Activity: 543 U/mg
Rattus norvegicus [4]
  Activity: 1.8 U/mg
Rattus norvegicus [5]
  Activity: 0.43 U/mg
[6]
  Ratio: 510
[7]
  Ratio: 2150

## CC[C@H](C)[C@@H]1NC(=O)[C@H](Cc2ccc(O)cc2)NC(=O)[C@@H](N)CSSC[C@@H](C(=O)N2CCC[C@H]2C(=O)N[C@@H](CC(C)C)C(=O)NCC(N)=O)NC(=O)[C@H](CC(N)=O)NC(=O)[C@H](CCO)NC1=O (H-CYI[hSer]NCPLG-NH2; disulfide 1-6)
[1]
  Activity: 125 U/mg
[2]
  Activity: 380 U/mg
Rattus norvegicus [3]
  Activity: 357 U/mg
Rattus norvegicus [4]
  Activity: 0.24 U/mg
Rattus norvegicus [5]
  Activity: 0.021 U/mg
[6]
  Ratio: 520
[7]
  Ratio: 5950

## CC[C@H](C)[C@@H]1NC(=O)[C@H](Cc2ccc(O)cc2)NC(=O)[C@@H](N)CSSC[C@@H](C(=O)N2CCC[C@H]2C(=O)N[C@@H](CC(C)C)C(=O)NCC(N)=O)NC(=O)[C@H](CC(N)=O)NC(=O)[C@H](CCC(N)=O)NC1=O [OXYTOCIN]
[1]
  Activity: 520 U/mg
[2]
  Activity: 486 U/mg
Rattus norvegicus [3]
  Activity: 474 U/mg
Rattus norvegicus [4]
  Activity: 4 U/mg

## CC[C@H](C)[C@@H]1NC(=O)[C@H](Cc2ccc(O)cc2)NC(=O)[C@@H](N)CSSC[C@@H](C(=O)N2CCC[C@H]2C(=O)N[C@@H](CC(C)C)C(=O)NCC(N)=O)NC(=O)[C@H](CC(N)=O)NC(=O)[C@H](CO)NC1=O (H-CYISNCPLG-NH2; disulfide 1-6)
[1]
  Activity: 148 U/mg
[2]
  Activity: 331 U/mg
Rattus norvegicus [3]
  Activity: 255 U/mg
Rattus norvegicus [4]
  Activity: 0.06 U/mg
Rattus norvegicus [5]
  Activity: 0.028 U/mg
[6]
  Ratio: 80
[7]
  Ratio: >1950
